The results in this text go back to ChEMBL document CHEMBL3046500, “Secondary metabolites from Glycine soja and their growth inhibitory effect against Spodoptera litura” (J Agric Food Chem, 2011).

The structures appear in SMILES notation. Activity calls are given as the source filed them. The rule behind the calls is not given here.

Series [1] has as its system Spodoptera litura. Kind of series: Drug metabolism in fourth instar larval stage of Spodoptera litura assessed in excrements after feeding diet containing compound by HPLC analysis. Type of series: ADME, organism-based. Particulars: in vivo, po. In outline: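 Excrement from treated and control larvae was collected separately, extracted with methanol under ultrasonication (3 × 20 min), centrifuged, and the supernatant run on RP-18 HPLC (250 × 4.6 mm, 5 μm) at 30 °C and 1.0 mL/min. Elution used a water/methanol gradient set per analyte over 0–30 min, then 95% methanol. DAD read at 210/238/254/280 nm; TLC (CHCl3/MeOH 4:1) for a non-UV-absorbing analyte.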

Series [2] deals with Spodoptera litura. Description: Insecticidal activity against fourth instar larval stage of Spodoptera litura in glandless fresh cabbage leaves assessed as growth inhibition measured 3 days after feeding diet containing compound. Type of series: functional, organism-based. The method in brief: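 Larvae starved 4 h, weighed, then placed on treated material for 4 h. They were then moved to fresh untreated leaves or artificial diet. This was repeated every 24 h, with each larva's weight recorded. Seven replicates per treatment; whole experiment run three times.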

In series [3] the test system is Spodoptera litura. Description: Antifeedant activity against fourth instar larval stage of Spodoptera litura on fresh cabbage leaves. Type of series: functional, organism-based.

Turning to `O=c1c(-c2ccc(O)cc2)coc2cc(O)ccc12` [DAIDZEIN], the Drug metabolism entry with Spodoptera litura [1] is on record as “Not Active”. The “growth inhibition (GI)” value in the series with Spodoptera litura [2] is “Active”. Also, in the series with Spodoptera litura [3], the result was inactive.

`O=c1c(-c2ccc(O)cc2)coc2cc(O)cc(O)c12` [GENISTEIN]: the Drug metabolism entry in the series with Spodoptera litura [1] was “Active”. The “growth inhibition (GI)” value in the series on Spodoptera litura [2] is “inactive”. The result with Spodoptera litura [3] was inactive.

For the compound `O=c1c(-c2ccc(O)cc2)coc2cc(O[C@@H]3O[C@H](CO)[C@@H](O)[C@H](O)[C@H]3O)cc(O)c12` [GENISTIN], the Drug metabolism result in the series with Spodoptera litura [1] is reported as “Active”. Besides, the “growth inhibition (GI)” value with Spodoptera litura [2] is “inactive”. The result with Spodoptera litura [3] was inactive.

Take `CO[C@H]1[C@H](O)[C@@H](O)[C@@H](O)[C@H](O)[C@@H]1O` [METHYLINOSITOL]: the Drug metabolism entry in the series on Spodoptera litura [1] was “Active”. Also, the “growth inhibition (GI)” value with Spodoptera litura [2] is “inactive”. In addition, the outcome in the series on Spodoptera litura [3] was inactive.
